Measured values: ChEMBL document CHEMBL1152521, “Synthesis and biological evaluation of radioiodinated 2,5-diphenyl-1,3,4-oxadiazoles for detecting beta-amyloid plaques in the brain” (Bioorg Med Chem, 2009)
The source made the active and inactive calls. The calls are words filed in the database; no cut-off is given here.

Key:
[1] = Displacement of [125I]IMPY from aggregated amyloid beta (1-42) by gamma counting
[2] = species: Mus musculus; test: Binding affinity to amyloid beta (1-42) in brain of transgenic 2576 mouse Alzheimer's model at 100 uM after 30 mins by thioflavin S staining-based fluorescence microscopic analysis
[3] = Octanol-phosphate buffer partition coefficient, log P at pH 7.4 by gamma counting of radioactivity
[4] = tested on: Heart; test: Biodistribution in ddY mouse heart at 0.2 to 0.4 uCi, iv after 30 mins post-injection by gamma counting; format: ADME, organism-based; conditions: in vivo, 0.5 h
How it was run: (§1)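 Normal ddY mice (5-week-old, 22-25 g) received 0.2–0.4 μCi of the 125I-labelled agent by tail-vein injection in 100 μL saline containing 10 μL ethanol. Animals were killed at 2, 10, 30 or 60 min, and organs were removed, weighed and gamma counted. Values are % injected dose per gram, mean (SD) of 4-6 animals.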

[5] = tested on: Intestine; test: Biodistribution in ddY mouse intestine at 0.2 to 0.4 uCi, iv after 10 mins post-injection by gamma counting; format: ADME, organism-based; conditions: in vivo; how it was run: as §1
[6] = tested on: Pancreas; test: Biodistribution in ddY mouse pancreas at 0.2 to 0.4 uCi, iv after 30 mins post-injection by gamma counting; format: ADME, organism-based; conditions: in vivo, 0.5 h; how it was run: as §1
[7] = tested on: Kidney; test: Biodistribution in ddY mouse kidney at 0.2 to 0.4 uCi, iv after 10 mins post-injection by gamma counting; format: ADME, organism-based; conditions: in vivo; how it was run: as §1
[8] = tested on: Blood; test: Biodistribution in ddY mouse blood at 0.2 to 0.4 uCi, iv after 30 mins post-injection by gamma counting; format: ADME, organism-based; conditions: in vivo, 0.5 h; how it was run: as §1
[9] = tested on: Pancreas; test: Biodistribution in ddY mouse pancreas at 0.2 to 0.4 uCi, iv after 2 mins post-injection by gamma counting; format: ADME, organism-based; conditions: in vivo; how it was run: as §1
[10] = tested on: Liver; test: Biodistribution in ddY mouse liver at 0.2 to 0.4 uCi, iv after 60 mins post-injection by gamma counting; format: ADME, organism-based; conditions: in vivo, 1 h; how it was run: as §1
[11] = tested on: Blood; test: Biodistribution in ddY mouse blood at 0.2 to 0.4 uCi, iv after 2 mins post-injection by gamma counting; format: ADME, organism-based; conditions: in vivo; how it was run: as §1
[12] = tested on: Heart; test: Biodistribution in ddY mouse heart at 0.2 to 0.4 uCi, iv after 10 mins post-injection by gamma counting; format: ADME, organism-based; conditions: in vivo; how it was run: as §1
[13] = tested on: Brain; test: Biodistribution in ddY mouse brain at 0.2 to 0.4 uCi, iv after 60 mins post-injection by gamma counting; format: ADME, organism-based; conditions: in vivo, 1 h; how it was run: as §1
[14] = tested on: Blood; test: Biodistribution in ddY mouse blood at 0.2 to 0.4 uCi, iv after 10 mins post-injection by gamma counting; format: ADME, organism-based; conditions: in vivo; how it was run: as §1
[15] = tested on: Liver; test: Biodistribution in ddY mouse liver at 0.2 to 0.4 uCi, iv after 2 mins post-injection by gamma counting; format: ADME, organism-based; conditions: in vivo; how it was run: as §1
[16] = tested on: Brain; test: Biodistribution in ddY mouse brain at 0.2 to 0.4 uCi, iv after 30 mins post-injection by gamma counting; format: ADME, organism-based; conditions: in vivo, 0.5 h; how it was run: as §1
[17] = tested on: Intestine; test: Biodistribution in ddY mouse intestine at 0.2 to 0.4 uCi, iv after 60 mins post-injection by gamma counting; format: ADME, organism-based; conditions: in vivo, 1 h; how it was run: as §1
[18] = tested on: Pancreas; test: Biodistribution in ddY mouse pancreas at 0.2 to 0.4 uCi, iv after 10 mins post-injection by gamma counting; format: ADME, organism-based; conditions: in vivo; how it was run: as §1
[19] = tested on: Stomach; test: Biodistribution in ddY mouse stomach assessed per organ at 0.2 to 0.4 uCi, iv after 2 mins post-injection by gamma counting; format: ADME, organism-based; conditions: in vivo
How it was run: (§2)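 Normal ddY mice (5-week-old, 22-25 g) were injected by tail vein with 0.2–0.4 μCi of 125I ligand in saline (100 μL) containing 10 μL ethanol. At 2, 10, 30 or 60 min the stomach was removed and gamma counted. Values are % injected dose per organ, mean (SD) of 4-6 animals.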

[20] = tested on: Brain; test: Biodistribution in ddY mouse brain at 0.2 to 0.4 uCi, iv after 10 mins post-injection by gamma counting; format: ADME, organism-based; conditions: in vivo; how it was run: as §1
[21] = tested on: Spleen; test: Biodistribution in ddY mouse spleen at 0.2 to 0.4 uCi, iv after 2 mins post-injection by gamma counting; format: ADME, organism-based; conditions: in vivo; how it was run: as §1
[22] = tested on: Spleen; test: Biodistribution in ddY mouse spleen at 0.2 to 0.4 uCi, iv after 10 mins post-injection by gamma counting; format: ADME, organism-based; conditions: in vivo; how it was run: as §1
[23] = tested on: Heart; test: Biodistribution in ddY mouse heart at 0.2 to 0.4 uCi, iv after 60 mins post-injection by gamma counting; format: ADME, organism-based; conditions: in vivo, 1 h; how it was run: as §1
[24] = tested on: Spleen; test: Biodistribution in ddY mouse spleen at 0.2 to 0.4 uCi, iv after 30 mins post-injection by gamma counting; format: ADME, organism-based; conditions: in vivo, 0.5 h; how it was run: as §1
[25] = tested on: Stomach; test: Biodistribution in ddY mouse stomach assessed per organ at 0.2 to 0.4 uCi, iv after 30 mins post-injection by gamma counting; format: ADME, organism-based; conditions: in vivo, 0.5 h; how it was run: as §2
[26] = tested on: Heart; test: Biodistribution in ddY mouse heart at 0.2 to 0.4 uCi, iv after 2 mins post-injection by gamma counting; format: ADME, organism-based; conditions: in vivo; how it was run: as §1
[27] = tested on: Kidney; test: Biodistribution in ddY mouse kidney at 0.2 to 0.4 uCi, iv after 2 mins post-injection by gamma counting; format: ADME, organism-based; conditions: in vivo; how it was run: as §1
[28] = tested on: Blood; test: Biodistribution in ddY mouse blood at 0.2 to 0.4 uCi, iv after 60 mins post-injection by gamma counting; format: ADME, organism-based; conditions: in vivo, 1 h; how it was run: as §1
[29] = tested on: Brain; test: Biodistribution in ddY mouse brain at 0.2 to 0.4 uCi, iv after 2 mins post-injection by gamma counting; format: ADME, organism-based; conditions: in vivo; how it was run: as §1
[30] = tested on: Kidney; test: Biodistribution in ddY mouse kidney at 0.2 to 0.4 uCi, iv after 60 mins post-injection by gamma counting; format: ADME, organism-based; conditions: in vivo, 1 h; how it was run: as §1
[31] = tested on: Liver; test: Biodistribution in ddY mouse liver at 0.2 to 0.4 uCi, iv after 30 mins post-injection by gamma counting; format: ADME, organism-based; conditions: in vivo, 0.5 h; how it was run: as §1
[32] = tested on: Pancreas; test: Biodistribution in ddY mouse pancreas at 0.2 to 0.4 uCi, iv after 60 mins post-injection by gamma counting; format: ADME, organism-based; conditions: in vivo, 1 h; how it was run: as §1
[33] = tested on: Liver; test: Biodistribution in ddY mouse liver at 0.2 to 0.4 uCi, iv after 10 mins post-injection by gamma counting; format: ADME, organism-based; conditions: in vivo; how it was run: as §1
[34] = tested on: Stomach; test: Biodistribution in ddY mouse stomach assessed per organ at 0.2 to 0.4 uCi, iv after 10 mins post-injection by gamma counting; format: ADME, organism-based; conditions: in vivo; how it was run: as §2
[35] = tested on: Kidney; test: Biodistribution in ddY mouse kidney at 0.2 to 0.4 uCi, iv after 30 mins post-injection by gamma counting; format: ADME, organism-based; conditions: in vivo, 0.5 h; how it was run: as §1
[36] = tested on: Spleen; test: Biodistribution in ddY mouse spleen at 0.2 to 0.4 uCi, iv after 60 mins post-injection by gamma counting; format: ADME, organism-based; conditions: in vivo, 1 h; how it was run: as §1
[37] = tested on: Intestine; test: Biodistribution in ddY mouse intestine at 0.2 to 0.4 uCi, iv after 2 mins post-injection by gamma counting; format: ADME, organism-based; conditions: in vivo; how it was run: as §1
[38] = tested on: Stomach; test: Biodistribution in ddY mouse stomach assessed per organ at 0.2 to 0.4 uCi, iv after 60 mins post-injection by gamma counting; format: ADME, organism-based; conditions: in vivo, 1 h; how it was run: as §2
[39] = tested on: Intestine; test: Biodistribution in ddY mouse intestine at 0.2 to 0.4 uCi, iv after 30 mins post-injection by gamma counting; format: ADME, organism-based; conditions: in vivo, 0.5 h; how it was run: as §1

In the case of `COc1ccc(-c2nnc(-c3ccc(I)cc3)o2)cc1`, the Ki [1] is reported as 46.1 nM, the Activity [2] is reported as “Active” and the logD [3] is reported as 2.58.

For `CN(C)c1ccc(-c2nc(-c3ccc(I)cc3)no2)cc1`, the logD [3] was 3.22.

In the case of `COc1ccc(-c2nc(-c3ccc(I)cc3)no2)cc1`, the logD [3] is reported as 3.37.

Work on `OCCOCCOc1ccc(-c2nnc(-c3ccc(I)cc3)o2)cc1` yielded a Ki [1] of 349 nM.

`COc1ccc(-c2nnc(-c3ccc([125I])cc3)o2)cc1` gave a Drug uptake [4] of 0.92 % ID/g, a Drug uptake [5] of 4.49 % ID/g and a Drug uptake [6] of 0.96 % ID/g. For the same compound, the Drug uptake [7] was 4.85 % ID/g, the Drug uptake [8] was 1.26 % ID/g and the Drug uptake [9] was 4.74 % ID/g. For the same compound, the Drug uptake [10] was 4.65 % ID/g, the Drug uptake [11] was 1.84 % ID/g and the Drug uptake [12] was 1.73 % ID/g. For the same compound, the Drug uptake [13] was 0.36 % ID/g, the Drug uptake [14] was 1.6 % ID/g and the Drug uptake [15] was 9.6 % ID/g. For the same compound, the Drug uptake [16] was 1.04 % ID/g, the Drug uptake [17] was 19.85 % ID/g and the Drug uptake [18] was 1.98 % ID/g. The Drug uptake [19] was 0.71 %ID, the Drug uptake [20] was 2.74 % ID/g and the Drug uptake [21] was 2.44 % ID/g. For the same compound, the Drug uptake [22] was 1.51 % ID/g, the Drug uptake [23] was 0.43 % ID/g and the Drug uptake [24] was 0.8 % ID/g. The Drug uptake [25] was 3.12 %ID, the Drug uptake [26] was 4.8 % ID/g and the Drug uptake [27] was 7.14 % ID/g. The Drug uptake [28] was 0.8 % ID/g, the Drug uptake [29] was 3.75 % ID/g and the Drug uptake [30] was 2.48 % ID/g. For the same compound, the Drug uptake [31] was 8.07 % ID/g, the Drug uptake [32] was 0.57 % ID/g and the Drug uptake [33] was 12.6 % ID/g. The Drug uptake [34] was 1.41 %ID, the Drug uptake [35] was 4.36 % ID/g and the Drug uptake [36] was 0.6 % ID/g. For the same compound, the Drug uptake [37] was 2.07 % ID/g, the Drug uptake [38] was 2.9 %ID and the Drug uptake [39] was 10.06 % ID/g.
